Results as given in ChEMBL document CHEMBL5036319, “Discovery of Novel Benzothiazepinones as Irreversible Covalent Glycogen Synthase Kinase 3β Inhibitors for the Treatment of Acute Promyelocytic Leukemia” (J Med Chem, 2021).
Active and inactive are the calls of the source. The calls are words filed in the database; no cut-off is given here.

How the values were obtained:
[1] = Induction in caspase-mediated apoptosis in human NB4-DR1 cells assessed as necrotic cells at 100 uM incubated for 24 hrs in presence of Z-VAD-FMK by Annexin V-FITC/propidium iodide staining based flow cytometry analysis (reference value: 0.223%); type: functional
[2] = Induction in caspase-mediated apoptosis in human NB-4 cells assessed as viable cells at 12.5 uM incubated for 24 hrs by Annexin V-FITC/propidium iodide staining based flow cytometry analysis (reference value: 96.6%); type: functional; details: read-out: Activity
[3] = Induction in caspase-mediated apoptosis in human NB-4 cells assessed as early apoptotic cells at 100 uM incubated for 24 hrs in presence of Z-VAD-FMK by Annexin V-FITC/propidium iodide staining based flow cytometry analysis (reference value: 1.84%); type: functional
[4] = Induction in caspase-mediated apoptosis in human NB-4 cells assessed as early apoptotic cells at 25 uM incubated for 24 hrs in presence of Z-VAD-FMK by Annexin V-FITC/propidium iodide staining based flow cytometry analysis (reference value: 1.84%); type: functional
[5] = Induction in caspase-mediated apoptosis in human NB4-DR1 cells assessed as early apoptotic cells at 50 uM incubated for 24 hrs by Annexin V-FITC/propidium iodide staining based flow cytometry analysis (reference value: 1.43%); type: functional
[6] = tested on: NB-4; test: Cytotoxicity against human NB-4 cells assessed as reduction in cell viability measured after 24 hrs by CCK-8 assay; type: functional, cell-based; details: NB-4, 24 h
In short: (§1)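 Cells were grown in RPMI-1640 or high-glucose DMEM with 10% FBS at 37 °C, 5% CO2, and seeded at 3 × 10^4 cells/well. Exposure was 24 h across serial concentrations (0−1000 μM in the screen). […] Three independent experiments, mean ± SEM.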

[7] = Induction in caspase-mediated apoptosis in human NB4-DR1 cells assessed as early apoptotic cells at 100 uM incubated for 24 hrs by Annexin V-FITC/propidium iodide staining based flow cytometry analysis (reference value: 1.43%); type: functional
[8] = Cytotoxicity against human L02 assessed as cell viability at 100 uM incubated for 24 hrs by CCK-8 assay relative to control; type: cell-based; details: L02 cells, read-out: Activity
In short: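 HUVEC and LO2 normal cells were cultured in RPMI-1640 or DMEM with 10% FBS at 37 °C, 5% CO2, and seeded at 3 × 10^4 cells/well. They were exposed for 24 h to graded concentrations. CCK-8 incubation was 3 h at 37 °C, with A450 read and viability expressed versus untreated control. Three independent experiments, mean ± SEM.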

[9] = Induction in caspase-mediated apoptosis in human NB4-DR1 cells assessed as viable cells at 100 uM incubated for 24 hrs by Annexin V-FITC/propidium iodide staining based flow cytometry analysis (reference value: 96.9%); type: functional; details: read-out: Activity
[10] = Induction in caspase-mediated apoptosis in human NB-4 cells assessed as viable cells at 25 uM incubated for 24 hrs by Annexin V-FITC/propidium iodide staining based flow cytometry analysis (reference value: 96.6%); type: functional; details: read-out: Activity
[11] = Induction in caspase-mediated apoptosis in human NB4-DR1 cells assessed as early apoptosis cells at 50 uM incubated for 24 hrs in presence of Z-VAD-FMK by Annexin V-FITC/propidium iodide staining based flow cytometry analysis (reference value: 0.875%); type: functional
[12] = AUClast in ICR mouse at 15 mg/kg, ip administered as single dose measured upto 8 hrs by LC-MS/MS analysis; type: ADME, organism-based; set-up: route intraperitoneal, dose 15 mg/kg, time <=8; details: in vivo
In short: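 Male ICR mice (30 g) given a single i.p. bolus of 15 mg/kg in corn oil. Blood taken by orbital collection into K3EDTA tubes at 0.08, 0.17, 0.5, 1, 2, 4 and 8 h, three animals per time point, giving a composite profile. Plasma proteins were precipitated with acetonitrile and analysed by LC-MS/MS. Parameters were derived by non-compartmental analysis.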

[13] = Induction in caspase-mediated apoptosis in human NB-4 cells assessed as late apoptotic cells at 12.5 uM incubated for 24 hrs by Annexin V-FITC/propidium iodide staining based flow cytometry analysis (reference value: 1.06%); type: functional
[14] = Induction in caspase-mediated apoptosis in human NB-4 cells assessed as early apoptotic cells at 50 uM incubated for 24 hrs by Annexin V-FITC/propidium iodide staining based flow cytometry analysis (reference value: 2.02%); type: functional
[15] = Induction in caspase-mediated apoptosis in human NB4-DR1 cells assessed as early apoptosis cells at 100 uM incubated for 24 hrs in presence of Z-VAD-FMK by Annexin V-FITC/propidium iodide staining based flow cytometry analysis (reference value: 0.875%); type: functional
[16] = Induction in caspase-mediated apoptosis in human NB4-DR1 cells assessed as viable cells at 50 uM incubated for 24 hrs in presence of Z-VAD-FMK by Annexin V-FITC/propidium iodide staining based flow cytometry analysis (reference value: 96.4%); type: functional; details: read-out: Activity
[17] = Induction in caspase-mediated apoptosis in human NB-4 cells assessed as necrotic cells at 50 uM incubated for 24 hrs by Annexin V-FITC/Propidium iodide staining based flow cytometry analysis (reference value: 0.352%); type: functional
[18] = Induction in caspase-mediated apoptosis in human NB4-DR1 cells assessed as viable cells at 100 uM incubated for 24 hrs in presence of Z-VAD-FMK by Annexin V-FITC/propidium iodide staining based flow cytometry analysis (reference value: 96.4%); type: functional; details: read-out: Activity
[19] = tested on: NB4-DR1; test: Antiproliferative activity against human NB4-DR1 cells assessed as reduction in cell viability incubated for 24 hrs by CCK-8 assay; type: functional, cell-based; details: NB4-DR1, 24 h; in short: as §1
[20] = Induction in caspase-mediated apoptosis in human NB-4 cells assessed as viable cells at 100 uM incubated for 24 hrs by Annexin V-FITC/propidium iodide staining based flow cytometry analysis (reference value: 96.6%); type: functional; details: read-out: Activity
[21] = Induction in caspase-mediated apoptosis in human NB-4 cells assessed as early apoptotic cells at 12.5 uM incubated for 24 hrs by Annexin V-FITC/propidium iodide staining based flow cytometry analysis (reference value: 2.02%); type: functional
[22] = Induction in caspase-mediated apoptosis in human NB-4 cells assessed as necrotic cells at 12.5 uM incubated for 24 hrs in presence of Z-VAD-FMK by Annexin V-FITC/propidium iodide staining based flow cytometry analysis (reference value: 0.167%); type: functional
[23] = Induction in caspase-mediated apoptosis in human NB-4 cells assessed as early apoptotic cells at 12.5 uM incubated for 24 hrs in presence of Z-VAD-FMK by Annexin V-FITC/propidium iodide staining based flow cytometry analysis (reference value: 1.84%); type: functional
[24] = Induction in caspase-mediated apoptosis in human NB4-DR1 cells assessed as early apoptotic cells at 25 uM incubated for 24 hrs by Annexin V-FITC/propidium iodide staining based flow cytometry analysis (reference value: 1.43%); type: functional
[25] = tested on: NB-4; test: Effect on glycogen synthase phosphorylation in human NB-4 cells assessed as reduction in ratio of p-GS to GS measured after 24 hrs by Western blot analysis; type: functional, cell-based
In short: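 NB4 and NB4-R1 cells were treated 24 h at several concentrations and lysed in RIPA. Equal protein was immunoblotted for phospho-glycogen synthase (Ser641), total GS and β-actin, with ECL detection. Band densities were quantified as the p-GS/GS ratio. n = 3, mean ± SEM.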

C=CC(=O)N1C(=O)CC(c2ccc(F)cc2)Sc2ccccc21 (stereo not given)
Activity [1]: 1.4% | viability at 12.5 µM [2]: 77% | Activity [3]: 5.35% | Activity [4]: 7.42% | Activity [5]: 1.92% | IC50 [6]: 19.6 µM | Activity [7]: 4.16% | viability at 24 h, 100 µM [8]: > 70% | viability at 100 µM [9]: 42.7% | viability at 25 µM [10]: 36.4% | Activity [11]: 1.12% | AUC(0-t) at 8 h [12]: 3500 ng·h/mL | Activity [13]: 8.04% | Activity [14]: 7.23% | Activity [15]: 2.19% | viability at 50 µM [16]: 91.3% | Activity [17]: 4.51% | viability at 100 µM [18]: 82.2% | IC50 [19]: 26.4 µM | viability at 100 µM [20]: 5.94% | Activity [21]: 8.87% | Activity [22]: 1.59% | Activity [23]: 4.58% | Activity [24]: 2.07% | Activity [25]: Active
